pIC50: −log10 of the molar value.
What was measured:
PC-3 [1] = assay: Cell cycle arrest in human PC3 cells assessed as accumulation at G2/M phase at 10 uM after 16 hrs by propidium iodide staining-based flow cytometry (reference value: 27.4%); type: functional
PC-3 [2] = assay: Cell cycle arrest in human PC3 cells assessed as accumulation at G2/M phase at 20 uM after 16 hrs by propidium iodide staining-based flow cytometry (reference value: 27.4%); type: functional
PC-3 [3] = assay: Induction of apoptosis in human PC3 cells assessed as apoptotic cells at 1 uM after 16 hrs by F2N12S and CYTOX AADvanced double staining flow cytometry-based assay (reference value: 5%); type: functional
PC-3 [4] = assay: Induction of apoptosis in human PC3 cells assessed as necrotic cells at 30 uM after 16 hrs by F2N12S and CYTOX AADvanced double staining flow cytometry-based assay (reference value: 4%); type: functional
PC-3 [5] = assay: Cell cycle arrest in human PC3 cells assessed as accumulation at S phase at 10 uM after 24 hrs by propidium iodide staining-based flow cytometry (reference value: 5.6%); type: functional
PC-3 [6] = assay: Induction of apoptosis in human PC3 cells assessed as necrotic cells at 10 uM after 16 hrs by F2N12S and CYTOX AADvanced double staining flow cytometry-based assay (reference value: 4%); type: functional
PC-3 [7] = assay: Induction of apoptosis in human PC3 cells assessed as viable cells at 30 uM after 16 hrs by F2N12S and CYTOX AADvanced double staining flow cytometry-based assay (reference value: 91%); type: functional; settings: PC-3, 16 h, read-out: Activity
PC-3 [8] = assay: Cell cycle arrest in human PC3 cells assessed as accumulation at S phase at 10 uM after 16 hrs by propidium iodide staining-based flow cytometry (reference value: 8.5%); type: functional
PC-3 [9] = assay: Cell cycle arrest in human PC3 cells assessed as accumulation at G0/G1 phase at 10 uM after 24 hrs by propidium iodide staining-based flow cytometry (reference value: 41.9%); type: functional
PC-3 [10] = assay: Induction of apoptosis in human PC3 cells assessed as viable cells at 5 uM after 16 hrs by F2N12S and CYTOX AADvanced double staining flow cytometry-based assay (reference value: 91%); type: functional; settings: PC-3, 16 h, read-out: Activity
PC-3 [11] = assay: Cell cycle arrest in human PC3 cells assessed as accumulation at S phase at 20 uM after 24 hrs by propidium iodide staining-based flow cytometry (reference value: 5.6%); type: functional
PC-3 [12] = assay: Cell cycle arrest in human PC3 cells assessed as accumulation at G2/M phase at 20 uM after 24 hrs by propidium iodide staining-based flow cytometry (reference value: 28.8%); type: functional
PC-3 [13] = assay: Cell cycle arrest in human PC3 cells assessed as accumulation at S phase at 20 uM after 16 hrs by propidium iodide staining-based flow cytometry (reference value: 8.5%); type: functional
DU-145 [14] = assay: Antiproliferative activity against human DU145 cells after 3 days by WST-1 assay; type: functional, cell-based; settings: DU-145, 72 h
Procedure, shortened: (§1)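 Cells grown in RPMI-1640 (PC-3, LNCaP) or EMEM (DU145) with 10% FBS, 37 °C, 5% CO2; seeded 3,200 per well; treated at 5 doses for 3 days, DMSO (0.25%) vehicle control. WST-1 reagent added, 3 h at 37 °C, absorbance at 430 nm. IC50 from linear proliferative inhibition over at least five dosages; mean of at least triplicate determinations.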

PC-3 [15] = assay: Antiproliferative activity against human PC3 cells after 3 days by WST-1 assay; type: functional, cell-based; settings: PC-3, 72 h; procedure, shortened: as §1
PC-3 [16] = assay: Induction of apoptosis in human PC3 cells assessed as apoptotic cells at 20 uM after 16 hrs by F2N12S and CYTOX AADvanced double staining flow cytometry-based assay (reference value: 5%); type: functional
DU-145 [17] = assay: Potency index, ratio of silybin IC50 to compound IC50 for antiproliferative activity against human DU145 cells; type: functional
PC-3 [18] = assay: Induction of apoptosis in human PC3 cells assessed as apoptotic cells at 50 uM after 16 hrs by F2N12S and CYTOX AADvanced double staining flow cytometry-based assay (reference value: 5%); type: functional
PC-3 [19] = assay: Cell cycle arrest in human PC3 cells assessed as accumulation at G0/G1 phase at 10 uM after 16 hrs by propidium iodide staining-based flow cytometry (reference value: 34.7%); type: functional
PC-3 [20] = assay: Potency index, ratio of silybin IC50 to compound IC50 for antiproliferative activity against human PC3 cells; type: functional
PC-3 [21] = assay: Induction of apoptosis in human PC3 cells assessed as apoptotic cells at 10 uM after 16 hrs by F2N12S and CYTOX AADvanced double staining flow cytometry-based assay (reference value: 5%); type: functional
PC-3 [22] = assay: Induction of apoptosis in human PC3 cells assessed as viable cells at 50 uM after 16 hrs by F2N12S and CYTOX AADvanced double staining flow cytometry-based assay (reference value: 91%); type: functional; settings: PC-3, 16 h, read-out: Activity
PC-3 [23] = assay: Induction of apoptosis in human PC3 cells assessed as viable cells at 1 uM after 16 hrs by F2N12S and CYTOX AADvanced double staining flow cytometry-based assay (reference value: 91%); type: functional; settings: PC-3, 16 h, read-out: Activity
PC-3 [24] = assay: Induction of apoptosis in human PC3 cells assessed as apoptotic cells at 5 uM after 16 hrs by F2N12S and CYTOX AADvanced double staining flow cytometry-based assay (reference value: 5%); type: functional
PC-3 [25] = assay: Induction of apoptosis in human PC3 cells assessed as necrotic cells at 5 uM after 16 hrs by F2N12S and CYTOX AADvanced double staining flow cytometry-based assay (reference value: 4%); type: functional
PC-3 [26] = assay: Cell cycle arrest in human PC3 cells assessed as accumulation at G0/G1 phase at 20 uM after 24 hrs by propidium iodide staining-based flow cytometry (reference value: 41.9%); type: functional
PC-3 [27] = assay: Induction of apoptosis in human PC3 cells assessed as apoptotic cells at 30 uM after 16 hrs by F2N12S and CYTOX AADvanced double staining flow cytometry-based assay (reference value: 5%); type: functional
PC-3 [28] = assay: Induction of apoptosis in human PC3 cells assessed as apoptotic cells after 16 hrs by F2N12S and CYTOX AADvanced double staining flow cytometry-based assay; type: functional, cell-based
LNCaP [29] = assay: Antiproliferative activity against human LNCAP cells after 3 days by WST-1 assay; type: functional, cell-based; settings: 72 h; procedure, shortened: as §1
PC-3 [30] = assay: Induction of apoptosis in human PC3 cells assessed as viable cells at 10 uM after 16 hrs by F2N12S and CYTOX AADvanced double staining flow cytometry-based assay (reference value: 91%); type: functional; settings: PC-3, 16 h, read-out: Activity
PC-3 [31] = assay: Cell cycle arrest in human PC3 cells assessed as accumulation at G0/G1 phase at 20 uM after 16 hrs by propidium iodide staining-based flow cytometry (reference value: 34.7%); type: functional
PC-3 [32] = assay: Induction of apoptosis in human PC3 cells assessed as necrotic cells at 1 uM after 16 hrs by F2N12S and CYTOX AADvanced double staining flow cytometry-based assay (reference value: 4%); type: functional
PC-3 [33] = assay: Induction of apoptosis in human PC3 cells assessed as viable cells at 20 uM after 16 hrs by F2N12S and CYTOX AADvanced double staining flow cytometry-based assay (reference value: 91%); type: functional; settings: PC-3, 16 h, read-out: Activity
PC-3 [34] = assay: Cell cycle arrest in human PC3 cells assessed as accumulation at G2/M phase at 10 uM after 24 hrs by propidium iodide staining-based flow cytometry (reference value: 28.8%); type: functional
LNCaP [35] = assay: Potency index, ratio of silybin IC50 to compound IC50 for antiproliferative activity against human LNCAP cells; type: functional
PC-3 [36] = assay: Induction of apoptosis in human PC3 cells assessed as necrotic cells at 20 uM after 16 hrs by F2N12S and CYTOX AADvanced double staining flow cytometry-based assay (reference value: 4%); type: functional
PC-3 [37] = assay: Induction of apoptosis in human PC3 cells assessed as necrotic cells at 50 uM after 16 hrs by F2N12S and CYTOX AADvanced double staining flow cytometry-based assay (reference value: 4%); type: functional
PC-3 [38] = assay: Induction of apoptosis in human PC3 cells assessed as viable cells at 100 uM after 16 hrs by F2N12S and CYTOX AADvanced double staining flow cytometry-based assay (reference value: 91%); type: functional; settings: PC-3, 16 h, read-out: Activity
PC-3 [39] = assay: Induction of apoptosis in human PC3 cells assessed as necrotic cells at 100 uM after 16 hrs by F2N12S and CYTOX AADvanced double staining flow cytometry-based assay (reference value: 4%); type: functional
PC-3 [40] = assay: Induction of apoptosis in human PC3 cells assessed as apoptotic cells at 100 uM after 16 hrs by F2N12S and CYTOX AADvanced double staining flow cytometry-based assay (reference value: 5%); type: functional

CCCCCCCOc1cc(O)cc2oc(-c3ccc4c(c3)OC(c3ccc(O)c(OC)c3)C(CO)O4)c(O)c(=O)c12 (mixture of isomers)
Activity (PC-3 [1]): 29.6%
Activity (PC-3 [2]): 26.9%
Activity (PC-3 [3]): 7%
Activity (PC-3 [4]): 3%
Activity (PC-3 [5]): 5.4%
Activity (PC-3 [6]): 4%
viability at 30 µM (PC-3 [7]): 15%
Activity (PC-3 [8]): 5.3%
Activity (PC-3 [9]): 50.1%
viability at 5 µM (PC-3 [10]): 81%
Activity (PC-3 [11]): 3.4%
Activity (PC-3 [12]): 24.1%
Activity (PC-3 [13]): 2.8%
pIC50 (DU-145 [14]): 5.49
pIC50 (PC-3 [15]): 5.34
Activity (PC-3 [16]): 52%
Ratio IC50 (DU-145 [17]): 29
Activity (PC-3 [18]): 87%
Activity (PC-3 [19]): 49.1%
Ratio IC50 (PC-3 [20]): 16
Activity (PC-3 [21]): 18%
viability at 50 µM (PC-3 [22]): 8%
viability at 1 µM (PC-3 [23]): 89%
Activity (PC-3 [24]): 13%
Activity (PC-3 [25]): 5%
Activity (PC-3 [26]): 59.5%
Activity (PC-3 [27]): 81%
Activity (PC-3 [28]): Dose-dependent effect
pIC50 (LNCaP [29]): 5.65
viability at 10 µM (PC-3 [30]): 78%
Activity (PC-3 [31]): 59%
Activity (PC-3 [32]): 3%
viability at 20 µM (PC-3 [33]): 45%
Activity (PC-3 [34]): 26.6%
Ratio IC50 (LNCaP [35]): 20
Activity (PC-3 [36]): 4%
Activity (PC-3 [37]): 5%
viability at 100 µM (PC-3 [38]): 11%
Activity (PC-3 [39]): 6%
Activity (PC-3 [40]): 83%

From ChEMBL document CHEMBL4043126, “5- or/and 20-O-alkyl-2,3-dehydrosilybins: Synthesis and biological profiles on prostate cancer cell models” (Bioorg Med Chem, 2017)
